Screening data deposited in PubChem BioAssay by The Scripps Research Institute Molecular Screening Center.
Rows were chosen to be rich in hits. Some 2.1% of all compounds tested hit in one or more screens of this group.
M5 PAM = positive allosteric modulators of human muscarinic M5 receptor | CHO-K1 hM5, Fluo-8 calcium, ACh EC20 PAM; 0% = ACh EC20, 100% = ACh EC100 | activation, % at 3 µM | 360,000 compounds, 0.3% hits | AID 624038;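 active = activation above the run cutoff, the mean activation of all test compounds plus 3 SD, cut at about 18% in these data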
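System: CHO-K1 cell line with stable human muscarinic M5 receptor expression | Also added: EC20 acetylcholine as agonist stimulus | Compound: One concentration, 3 µM final (nominal) | Timing: Fluo-8 loading 80 min at 37 °C plus 30 min room temperature | Measured by: Fluo-8 calcium dye fluorescence, kinetic read | Read-out basis: % activation, ACh-normalized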
CHRM1 antagonist = antagonists of human M1 muscarinic receptor | P11229 | CHO-K1 hM1, Fluo-8 calcium fluorescence, ACh EC80 antagonist | inhibition, % at 3 µM | 360,000 compounds, 1.3% hits | AID 588852;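 active = percent inhibition above its own plate's cutoff, namely the mean of that plate's compound wells plus 3 SD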;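 also: peak over basal fluorescence ratio during 140 s after agonist addition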
Target sequence (P11229 whole entry, looked up): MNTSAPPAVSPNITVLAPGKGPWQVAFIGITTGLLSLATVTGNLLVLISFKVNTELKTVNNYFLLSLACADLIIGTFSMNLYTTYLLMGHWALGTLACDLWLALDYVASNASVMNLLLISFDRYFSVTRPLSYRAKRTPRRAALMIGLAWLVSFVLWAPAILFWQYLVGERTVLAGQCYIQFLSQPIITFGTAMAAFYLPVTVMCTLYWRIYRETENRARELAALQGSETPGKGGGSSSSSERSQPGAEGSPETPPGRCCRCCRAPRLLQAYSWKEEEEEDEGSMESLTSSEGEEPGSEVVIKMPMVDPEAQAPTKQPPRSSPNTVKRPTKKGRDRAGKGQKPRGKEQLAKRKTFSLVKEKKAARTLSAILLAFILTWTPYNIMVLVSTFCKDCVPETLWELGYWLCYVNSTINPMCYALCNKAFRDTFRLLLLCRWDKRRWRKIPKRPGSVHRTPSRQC
M5 antag = blocks acetylcholine activation of human M5 receptor. CHO-hM5 cells, Fluo-8 calcium fluorescence, ACh EC80. inhibition, % at 3 µM. 360,000 compounds, 0.59% hits. AID 624040;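 active = inhibition above a per-plate cutoff, the mean of that plate's test compounds plus 3 SD, cut at about 27% in these data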
CHRM5 agonist = CHRM5 agonism in calcium assay. P08912. CHO-K1 hM5 cells, Fluo-8 calcium fluorescence; 0% DMSO wells, 100% maximal acetylcholine response. activation, % at 3 µM. 360,000 compounds, 0.19% hits. AID 624037;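 active = activation above the run's mean over test compounds plus 3 SD, cut at about 23% in these data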;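 also: signal is peak over basal fluorescence ratio across the kinetic read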
M1 PAM = positive allosteric modulators of human M1 muscarinic receptor; AID 588819; CHO-K1 hM1, Fluo-8 calcium fluorescence, ACh EC20; 0% = ACh EC20, 100% = maximal ACh; P11229; 360,000 compounds, 0.088% hits; activation, % at 3 µM; in the data active = activation above about 19%, passing the limit was not always enough
CHRM1 agonist = activates human CHRM1 receptor; activation, % at 3 µM; CHO-K1 hM1, Fluo-8 calcium fluorescence, agonist mode; 0% DMSO, 100% acetylcholine EC100; 360,000 compounds, 0.33% hits; P11229;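 active = activation above the run's mean compound activation plus 3 SD, cut at about 16% in these data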;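 also: peak over basal fluorescence ratio within a 140 s kinetic read after compound addition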
Of the large screens only hits and unclear results are named; the others gave an inactive call.

COc1cccc(C(=O)Nc2ccc(C(=O)NCC(C)C)cc2)c1	none
Nc1nc(Nc2ccccc2)nc(NCc2ccccc2)c1[N+](=O)[O-]	none
Cc1nc(CN2CCN(Cc3nc(C(c4ccccc4)c4ccccc4)no3)CC2)cs1	CHRM1 antagonist 65, M5 antag 34
COc1ccc(N2CC(C(=O)Nc3c4c(nn3-c3ccccc3)CS(=O)(=O)C4)CC2=O)cc1 (configuration not stated)	none
O=S(=O)(NCC(c1ccccc1)N1CCNCC1)c1ccc(Cl)cc1 (configuration not stated)	none
CC(=O)c1c(C)[nH]c(C(=O)CSc2ccc(F)cc2)c1C	CHRM1 antagonist 33
O=C(O)CCN1CC2([N+](=O)[O-])CC=C(OCCO)C([N+](=O)[O-])(C1)C2 (configuration not stated)	none
O=c1oc2ccccc2c2nccnc12	none
C=CC[C@@H](CC(=O)N[C@H](CO)Cc1ccccc1)C(=O)NC[C@H](OC(=O)[C@@H](CC=C)Cc1ccc(F)cc1)c1ccccc1	CHRM1 antagonist 34
O=C(COC(=O)C1CC2C=CC1C2)Nc1cccc(S(=O)(=O)N2CCCCCC2)c1 (configuration not stated)	M5 antag 31
CCn1ccnc1CNC(=O)c1ccc2oc(C(C)C)nc2c1	CHRM1 antagonist 57.4
COC(=O)c1ccccc1-c1ccc(/C=N/NC(=O)c2cc3ccccc3o2)o1	none
C=C[C@@H]1c2cc(C)ccc2N(S(=O)(=O)c2ccc(C)cc2)[C@H](c2ccccc2)C1(C#N)C#N	M5 PAM 19
CS(=O)(=O)N1CCN(CC2CC3C=CC2C3)CC1 (configuration not stated)	CHRM1 agonist 44.6
COc1ccc(C(=O)Nc2ccc(S(=O)(=O)Nc3nccnc3OC)cc2)cc1	none
C=CCc1cc(Cl)ccc1OCCN(C)C	CHRM1 antagonist 25
CCOC(=O)CSc1nc(C)c2cccc(C)c2n1	M5 PAM 19
O=C1CCCc2c1nc(-c1ccc(F)cc1)n2O	M5 PAM 20
Cc1cccc(OCC(=O)Nc2ccc3c(c2)nc(CCN2CCCCC2)n3C)c1	none
O=C(CSc1nnnn1C1CCCC1)N1CCOCC1	none
O=C(O)c1ccccc1C(=O)Nc1ccccn1	none
NNC(=O)[C@H](Cc1ccccc1)NC(=O)Nc1ccc2c(c1)OCCO2	CHRM1 antagonist 36.0
COc1cccc2c1cc1c(=O)n(CC(=O)N3CCCCCC3)nc(C)n12	none
COC(=O)CN(c1ccc(OC)cc1)S(=O)(=O)c1c(C)noc1C	none
COc1ccccc1CN1C2CCCC1CC(NC(=O)/C=C/c1ccccc1)C2 (configuration not stated)	CHRM1 antagonist 62
Cc1ccc(/C=C(\C#N)C(=O)Nc2c(C)cccc2C)s1	none
N#CCCn1c(SCC(=O)N2CCN(S(=O)(=O)c3ccccc3)CC2)nc2ccccc21	CHRM1 antagonist 64.1
Cc1cc(/C=C(/C#N)c2cccc(F)c2)c(C)n1-c1cccnc1	CHRM1 antagonist 34
O=C(NC(=S)Nc1cccnc1)c1cc2ccccc2o1	none
COc1cc(/C=C2/SC(=Nc3ccc(O)cc3)NC2=O)ccc1O	none
Cc1ccc(Cl)cc1N1CCN(C(=O)C2CCN(S(=O)(=O)c3c(C)nn(C)c3C)CC2)CC1	CHRM1 antagonist 22, M5 antag 30
OCCC1CN(C/C(Cl)=C/c2ccccc2)CCN1C1CCCC1 (configuration not stated)	CHRM1 antagonist 22.0
O=C(NCCN1CCCC1)c1ccc(Cn2c(=S)[nH]c3ccc(Br)cc3c2=O)cc1	CHRM5 agonist 45.6
CN(CC(=O)Nc1cccc(S(=O)(=O)N2CCOCC2)c1)CC(=O)Nc1ccc(Cl)c(C(F)(F)F)c1	CHRM1 antagonist 41.9
Cc1cc2ncn(-c3ncnc4sc5c(c34)CCC(C)C5)c2cc1C (configuration not stated)	none
COc1ccc2c(c1)C1(C)CC(C)(C)N2C(=O)N1c1ccccc1 (configuration not stated)	none
Cn1c(SCc2cccnc2)nc2cccnc21	none
CCOC(=O)C1CCN(c2ncnc3c2cnn3-c2ccc(Cl)cc2)CC1	M5 PAM 19.2
CC1(C(=O)Nc2ccc3[nH]ncc3c2)CCN1C(=O)Cc1ccc(-c2ccccc2)cc1 (configuration not stated)	CHRM1 antagonist 28.0
Cc1sc2ncnc(N3CCN(CCOc4ccc(Cl)cc4)CC3)c2c1C	CHRM1 antagonist 43, M5 antag 32
Cc1ccc(NC(=O)CSCc2nc3c(nnn3Cc3ccc(F)cc3)c(=O)[nH]2)c(C)c1	M5 PAM 20.9
OCCNCc1ccc(-c2ccccc2)cc1	none
O=C(/C=C/c1ccco1)N1CCC(Cc2ccccc2)CC1	none
CN(CC(=O)NCC(=O)Nc1ccc(F)cc1)CC(=O)Nc1ccc(Cl)c(C(F)(F)F)c1	none
CCCC(=O)Nn1cnc2c(c1=O)C1(CCCCC1)Cc1ccccc1-2	none
Clc1cccc(Cl)c1C[n+]1ccc2ccccc2c1	CHRM1 antagonist 31
CCN(CC)c1ccc2cc(-c3nnc(-c4ccccc4)o3)c(=O)oc2c1	CHRM1 antagonist 14.8, CHRM1 agonist 108.2
COc1cc(/C=N/N2C(=O)C3C4c5ccccc5C(c5ccccc54)C3C2=O)ccc1O (configuration not stated)	M5 PAM 33
N#Cc1c(-c2ccccc2)cc2nc3ccccc3n2c1N	none
Nc1nc(NCc2ccccc2)nc(NCc2ccccc2)c1[N+](=O)[O-]	none
O=C(Nc1ccccc1C(=O)NC1CC1)c1ccc([N+](=O)[O-])o1	none
CC1=CC(C)C(C[N+]2(C)CCCCC2)C(C)C1 (configuration not stated)	none
CC(C)NS(=O)(=O)c1ccc(OCC(=O)N2CCc3ccccc3C2)cc1	none
O=C(c1ccc(CS(=O)Cc2ccc(Cl)cc2)o1)N1CCN(c2ccccc2)CC1 (configuration not stated)	none
Oc1ccccc1CNc1cnc2ccccc2c1	none
O=C(CCNC(=O)c1ccc(Br)cc1)NNC(=O)COc1ccccc1F	none
Cc1ccccc1N1C(=O)CC(N(O)c2ccccc2)C1=O (configuration not stated)	none
CCCc1ncc(C(O)(c2ccccc2)c2ccccc2)n1C	CHRM1 antagonist 93.9, M5 antag 58.5
CC(C)(C)c1cc(NC(=O)Nc2ccc(Cl)cc2Cl)no1	none
CCCC1C2CN(C(C)C)CC=C2C(C#N)=C(N)C1(C#N)C#N (configuration not stated)	CHRM1 antagonist 38
O=C(c1ccc(OC2CCN(CCc3ccccc3)CC2)cc1)N1CCCC(CCCO)C1 (configuration not stated)	none
O=[N+]([O-])c1ccc(-c2cccnc2)cc1	M5 PAM 18.3
